In ChEMBL document CHEMBL5303300, “EUbOPEN Chemogenomics Library - Multiplex” (2023):
Several values for one entry are separate records, joined by “and”; a condition that tells them apart may be missing. Equal entries are not always repeated.

What was measured:
HEK-293T = assay: Multiplex assay against HEK293T; assay type: toxicity, cell-based; details: human, number of replicates 2
How it was run: (§1)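 With compound added, live cells were imaged on a CQ1 microscope at 37°C and 5% CO2; staining with Hoechst33342, BioTracker Green Microtubule Cytoskeleton Dye, MitoTracker Red and Annexin V Alexa Fluor 680 had been done at seeding. The CellPathfinder machine-learning gating scheme split cells into Hoechst high-intensity objects or normal cells, normal cells into healthy, pyknosed or fragmented nuclei, and pyknosed cells into mitotic or apoptotic. The tubulin, mitochondrial-mass and membrane-permeability phenotypes are per cents of healthy-nucleus cells.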

Fibroblast = assay: Multiplex assay against human fibroblast; assay type: toxicity, cell-based; details: number of replicates 2; how it was run: as §1
[1] = 12 h, 1 µM, compound concentration 1 uM
[2] = 12 h, 10 µM, compound concentration 10 uM
[3] = 24 h, 1 µM, compound concentration 1 uM
[4] = 24 h, 10 µM, compound concentration 10 uM
[5] = 48 h, 1 µM, compound concentration 1 uM
[6] = 48 h, 10 µM, compound concentration 10 uM

SMILES: COc1cc(OC)cc(-c2cc3cnc(N)nc3nc2NC(=O)NC(C)(C)C)c1
- Population Apoptotic (%) (HEK-293T; [1]): 61% and 63% and 50% and 43%
- Population Fragmented Nuclei (%) (HEK-293T; [1]): 7% and 3% and 2% and 4%
- Population Healthy Nuclei (%) (HEK-293T; [1]): 77% and 80% and 85% and 83%
- Population Hoechst High Intensity Objects (%) (HEK-293T; [1]): 9% and 11% and 10%
- Population Membrane Permeable-Phenotype (%) (HEK-293T; [1]): 6% and 2% and 3% and 1%
- Population Mitochondria Different-Phenotype (%) (HEK-293T; [1]): 15% and 13% and 18% and 20%
- Population Mitotic Cells (%) (HEK-293T; [1]): 38% and 36% and 50% and 56%
- Population Normal (%) (HEK-293T; [1]): 90% and 88% and 89%
- Population Pyknosed Nuclei (%) (HEK-293T; [1]): 15% and 16% and 11%
- Population Tubulin-Different-Phenotype (%) (HEK-293T; [1]): 55% and 48% and 54% and 53%
- Total Cell Count (HEK-293T; [1]): 713 and 595 and 582 and 616
- Population Apoptotic (%) (HEK-293T; [2]): 52% and 55% and 50% and 64%
- Population Fragmented Nuclei (%) (HEK-293T; [2]): 2% and 3% and 7% and 5%
- Population Healthy Nuclei (%) (HEK-293T; [2]): 82% and 86% and 79% and 81%
- Population Hoechst High Intensity Objects (%) (HEK-293T; [2]): 4% and 7% and 12% and 10%
- Population Membrane Permeable-Phenotype (%) (HEK-293T; [2]): 1% and 2%
- Population Mitochondria Different-Phenotype (%) (HEK-293T; [2]): 25% and 15% and 17% and 19%
- Population Mitotic Cells (%) (HEK-293T; [2]): 47% and 44% and 49% and 35%
- Population Normal (%) (HEK-293T; [2]): 95% and 92% and 87% and 89%
- Population Pyknosed Nuclei (%) (HEK-293T; [2]): 14% and 10% and 12%
- Population Tubulin-Different-Phenotype (%) (HEK-293T; [2]): 54% and 47% and 72% and 63%
- Total Cell Count (HEK-293T; [2]): 524 and 626 and 917 and 726
- Population Apoptotic (%) (HEK-293T; [3]): 46% and 54% and 51% and 53%
- Population Fragmented Nuclei (%) (HEK-293T; [3]): 10% and 7% and 8%
- Population Healthy Nuclei (%) (HEK-293T; [3]): 76% and 78% and 82% and 80%
- Population Hoechst High Intensity Objects (%) (HEK-293T; [3]): 10% and 8%
- Population Membrane Permeable-Phenotype (%) (HEK-293T; [3]): 3% and 1% and 2%
- Population Mitochondria Different-Phenotype (%) (HEK-293T; [3]): 5% and 2% and 7%
- Population Mitotic Cells (%) (HEK-293T; [3]): 53% and 45% and 48% and 46%
- Population Normal (%) (HEK-293T; [3]): 89% and 91%
- Population Pyknosed Nuclei (%) (HEK-293T; [3]): 12% and 11% and 9%
- Population Tubulin-Different-Phenotype (%) (HEK-293T; [3]): 28% and 23% and 29% and 30%
- Total Cell Count (HEK-293T; [3]): 1161 and 950 and 940 and 952
- Population Apoptotic (%) (HEK-293T; [4]): 52% and 40% and 48%
- Population Fragmented Nuclei (%) (HEK-293T; [4]): 5% and 4% and 11% and 8%
- Population Healthy Nuclei (%) (HEK-293T; [4]): 85% and 88% and 78% and 82%
- Population Hoechst High Intensity Objects (%) (HEK-293T; [4]): 8% and 9%
- Population Membrane Permeable-Phenotype (%) (HEK-293T; [4]): 3% and 2% and 1%
- Population Mitochondria Different-Phenotype (%) (HEK-293T; [4]): 11% and 4% and 3%
- Population Mitotic Cells (%) (HEK-293T; [4]): 47% and 59% and 51%
- Population Normal (%) (HEK-293T; [4]): 91% and 90%
- Population Pyknosed Nuclei (%) (HEK-293T; [4]): 9% and 6% and 10%
- Population Tubulin-Different-Phenotype (%) (HEK-293T; [4]): 30% and 35% and 38% and 33%
- Total Cell Count (HEK-293T; [4]): 797 and 901 and 1521 and 1236
- Population Apoptotic (%) (HEK-293T; [5]): 16% and 24% and 25% and 17%
- Population Fragmented Nuclei (%) (HEK-293T; [5]): 13% [middle of 4 runs]
- Population Healthy Nuclei (%) (HEK-293T; [5]): 75% and 84% and 83% and 86%
- Population Hoechst High Intensity Objects (%) (HEK-293T; [5]): 8% and 7% and 10%
- Population Membrane Permeable-Phenotype (%) (HEK-293T; [5]): 6% and 3% and 4% and 2%
- Population Mitochondria Different-Phenotype (%) (HEK-293T; [5]): 0%
- Population Mitotic Cells (%) (HEK-293T; [5]): 83% and 75% and 82%
- Population Normal (%) (HEK-293T; [5]): 91% and 92% and 89%
- Population Pyknosed Nuclei (%) (HEK-293T; [5]): 2% and 3% and 4%
- Population Tubulin-Different-Phenotype (%) (HEK-293T; [5]): 12% and 9% and 13% and 16%
- Total Cell Count (HEK-293T; [5]): 3190 and 2284 and 2394 and 1901
- Population Apoptotic (%) (HEK-293T; [6]): 28% and 21% and 14%
- Population Fragmented Nuclei (%) (HEK-293T; [6]): 14% [middle of 4 runs]
- Population Healthy Nuclei (%) (HEK-293T; [6]): 85% and 87% and 73% and 82%
- Population Hoechst High Intensity Objects (%) (HEK-293T; [6]): 9% and 10%
- Population Membrane Permeable-Phenotype (%) (HEK-293T; [6]): 4% and 5% and 2%
- Population Mitochondria Different-Phenotype (%) (HEK-293T; [6]): 0% and 1%
- Population Mitotic Cells (%) (HEK-293T; [6]): 71% and 78% and 85%
- Population Normal (%) (HEK-293T; [6]): 90% and 89%
- Population Pyknosed Nuclei (%) (HEK-293T; [6]): 3% and 2%
- Population Tubulin-Different-Phenotype (%) (HEK-293T; [6]): 15% and 18% and 20%
- Total Cell Count (HEK-293T; [6]): 1964 and 1991 and 3775 and 2773
- Population Apoptotic (%) (Fibroblast; [1]): 28% and 48% and 41% and 34%
- Population Fragmented Nuclei (%) (Fibroblast; [1]): 10% and 16% and 6% and 8%
- Population Healthy Nuclei (%) (Fibroblast; [1]): 72% and 62% and 76% and 70%
- Population Hoechst High Intensity Objects (%) (Fibroblast; [1]): 0% and 11%
- Population Membrane Permeable-Phenotype (%) (Fibroblast; [1]): 7% and 6% and 5%
- Population Mitochondria Different-Phenotype (%) (Fibroblast; [1]): 2% and 0%
- Population Mitotic Cells (%) (Fibroblast; [1]): 71% and 51% and 58% and 65%
- Population Normal (%) (Fibroblast; [1]): 100% and 88%
- Population Pyknosed Nuclei (%) (Fibroblast; [1]): 17% and 20% and 16%
- Population Tubulin-Different-Phenotype (%) (Fibroblast; [1]): 18% and 11% and 9% and 8%
- Total Cell Count (Fibroblast; [1]): 258 and 266 and 187 and 224
- Population Apoptotic (%) (Fibroblast; [2]): 50% and 26% and 38% and 34%
- Population Fragmented Nuclei (%) (Fibroblast; [2]): 8% and 9% and 14% and 12%
- Population Healthy Nuclei (%) (Fibroblast; [2]): 60% and 67% and 71% and 66%
- Population Hoechst High Intensity Objects (%) (Fibroblast; [2]): 0%
- Population Membrane Permeable-Phenotype (%) (Fibroblast; [2]): 4% and 5%
- Population Mitochondria Different-Phenotype (%) (Fibroblast; [2]): 0% and 1%
- Population Mitotic Cells (%) (Fibroblast; [2]): 50% and 73% and 61% and 65%
- Population Normal (%) (Fibroblast; [2]): 100% and 99%
- Population Pyknosed Nuclei (%) (Fibroblast; [2]): 23% [middle of 4 runs]
- Total Cell Count (Fibroblast; [2]): 176 and 182 and 232 and 229
- Population Apoptotic (%) (Fibroblast; [3]): 54% and 53% and 55%
- Population Fragmented Nuclei (%) (Fibroblast; [3]): 8% and 21% and 10%
- Population Healthy Nuclei (%) (Fibroblast; [3]): 74% and 57% and 71% and 65%
